Laboratory results reported in PMC3378324 (Febs Letters, 2012).

B1: ALIXV+PRR: Human Alix recombinant construct (ALIXV+PRR) consisting of residues 362–760 (protein)
chain: SVQQSLAAYNQRKADLVNRSIAQMREATTLANGVLASLNLPAAIEDVSGDTVPQSILTKSRSVIEQGGIQTVDQLIKELPELLQRNREILDESLRLLDEEEATDNDLRAKFKERWQRTPSNELYKPLRAEGTNFRTVLDKAVQADGQVKECYQSHRDTIVLLCKPEPELNAAIPSANPAKTMQGSEVVNVLKSLLSNLDEVKKEREGLENDLKSVNFDMTSKFLTALAQDGVINEEALSVTELDRVYGGLTTKVQESLKKQEGLLKNIQVSHQEFSKMKQSNNEANLREEVLKNLATAYDNFVELVANLKEGTKFYNELTEILVRFQNKCSDIVFARKTERDELLKDLQQSIAREPSAPSIPTPAYQSSPAGGHAPTPPTPAPRTMPPTKPQPPARPPP
modifications: left off: His6-Smt3, N-terminal, state not stated
B2: Alix: ALG-2 (apoptosis-linked gene 2)-interacting protein X, an adapter protein (protein, UniProt Q8WUM4 2-868, looked up)
Programmed cell death …: ATFISVQLKKTSEVDLAKPLVKFIQQTYPSGGEEQAQYCRAAEELSKLRRAAVGRPLDKHEGALETLLRYYDQICSIEPKFPFSENQICLTFTWKDAFDKGSLFGGSVKLALASLGYEKSCVLFNCAALASQIAAEQNLDNDEGLKIAAKHYQFASGAFLHIKETVLSALSREPTVDISPDTVGTLSLIMLAQAQEVFFLKATRDKMKDAIIAKLANQAADYFGDAFKQCQYKDTLPKEVFPVLAAKHCIMQANAEYHQSILAKQQKKFGEEIARLQHAAELIKTVASRYDEYVNVKDFSDKINRALAAAKKDNDFIYHDRVPDLKDLDPIGKATLVKSTPVNVPISQKFTDLFEKMVPVSVQQSLAAYNQRKADLVNRSIAQMREATTLANGVLASLNLPAAIEDVSGDTVPQSILTKSRSVIEQGGIQTVDQLIKELPELLQRNREILDESLRLLDEEEATDNDLRAKFKERWQRTPSNELYKPLRAEGTNFRTVLDKAVQADGQVKECYQSHRDTIVLLCKPEPELNAAIPSANPAKTMQGSEVVNVLKSLLSNLDEVKKEREGLENDLKSVNFDMTSKFLTALAQDGVINEEALSVTELDRVYGGLTTKVQESLKKQEGLLKNIQVSHQEFSKMKQSNNEANLREEVLKNLATAYDNFVELVANLKEGTKFYNELTEILVRFQNKCSDIVFARKTERDELLKDLQQSIAREPSAPSIPTPAYQSSPAGGHAPTPPTPAPRTMPPTKPQPPARPPPPVLPANRAPSATAPSPVGAGTAAPAPSQTPGSAPPPQAQGPPYPTYPGYPGYCQMPMPMGYNPYAYGQYNMPYPPVYHQSPGQAPYPGPQQPSYPFPQPPQQSYYPQQ

Tests used:
[1] = test system: Hck-SH3, Fyn(WT)-SH3, and Fyn(R96I)-SH3; test: NMR 1H-15N HSQC, comparison across SH3 domains; format: binding; settings: 1 equivalent of ALIXV+PRR
Hck-SH3-GST = test: GST pull-down, SDS-PAGE and Coomassie blue staining; format: binding, human; settings: in vitro
Outline: (§1)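 Partner protein: human Alix fragment ALIX_V+PRR (residues 362–760, V domain plus SH3-binding proline-rich region), expressed with an N-terminal His6-Smt3 tag in E. coli BL21(DE3). Baits were GST-fused SH3 domains (Hck; Fyn wild-type; Fyn RT-loop mutant with Arg96 replaced by Ile). In vitro GST pull-down; bound protein resolved by SDS-PAGE and visualised by Coomassie blue staining.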

Fyn(R96I)-SH3-GST = test: as above; format: binding; settings: in vitro
Outline: as §1

[2] = SAXS; apo; compared with 190 ± 10 Å; ref [12]; cited from earlier work
Hck = settings: ref [12]; cited from earlier work

Molecule	involvement of nSrc loop, Hck-SH3 versus Fyn(R96I)-SH3 [1]	GST pull-down binding (Hck-SH3-GST)	GST pull-down binding (Fyn(R96I)-SH3-GST)	maximum diameter (Dm) compared with Fyn(R96I)-SH3-bound ALIXV+PRR [2]	binding to and activation of Hck (Hck)
B1	the nSrc loop seems to be more involved in the Hck-SH3–ALIXV+PRR interaction than in the Fyn(R96I)-SH3–ALIXV+PRR interaction	binding	binding	the same	
B2					binds to and activates Hck
